This is an account of results in ChEMBL document CHEMBL1149149, “Design, synthesis, and biological activity of 1,3-disubstituted ureas as potent inhibitors of the soluble epoxide hydrolase of increased water solubility” (J Med Chem, 2004).

Molecules are shown by their SMILES. In brackets after ≈: the same amount, converted by molar mass.

The target of data set [1] is T1, Bifunctional epoxide hydrolase 2 (Homo sapiens) (UniProt P34913).
T1 sequence (whole entry): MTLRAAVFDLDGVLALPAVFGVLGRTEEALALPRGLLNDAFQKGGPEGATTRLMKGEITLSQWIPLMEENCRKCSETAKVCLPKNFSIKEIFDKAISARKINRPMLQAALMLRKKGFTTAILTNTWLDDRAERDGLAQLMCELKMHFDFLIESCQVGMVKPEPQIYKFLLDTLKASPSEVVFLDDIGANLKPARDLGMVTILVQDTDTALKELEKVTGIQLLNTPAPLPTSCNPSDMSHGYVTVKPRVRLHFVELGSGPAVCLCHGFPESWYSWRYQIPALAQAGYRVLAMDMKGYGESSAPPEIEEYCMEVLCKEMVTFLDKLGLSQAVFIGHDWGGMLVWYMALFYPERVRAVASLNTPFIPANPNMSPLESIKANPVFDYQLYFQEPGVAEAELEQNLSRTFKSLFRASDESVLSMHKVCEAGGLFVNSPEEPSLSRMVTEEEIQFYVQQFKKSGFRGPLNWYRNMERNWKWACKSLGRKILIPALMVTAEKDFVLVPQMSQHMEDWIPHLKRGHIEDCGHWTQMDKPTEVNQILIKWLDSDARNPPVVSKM
In words: Tested for 90 % inhibitory concentration against human soluble epoxide hydrolase (sEH). In short, it runs like this:
(§1)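 Recombinant sEH (human for line 1, mouse for line 2) expressed in baculovirus and affinity-purified to ≥97%. Enzyme was preincubated with inhibitor for 5 min at 30 °C in 0.1 M sodium phosphate, pH 7.4, with 0.1 mg/mL BSA. Racemic 4-nitrophenyl-trans-2,3-epoxy-3-phenylpropyl carbonate (40 µM) was then added, and 4-nitrophenolate was read at 405 nm for 1 min at 30 °C. Assays were run in triplicate.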

In data set [2] the target is T2, Bifunctional epoxide hydrolase 2 (Mus musculus) (UniProt P34914).
T2 sequence (whole entry): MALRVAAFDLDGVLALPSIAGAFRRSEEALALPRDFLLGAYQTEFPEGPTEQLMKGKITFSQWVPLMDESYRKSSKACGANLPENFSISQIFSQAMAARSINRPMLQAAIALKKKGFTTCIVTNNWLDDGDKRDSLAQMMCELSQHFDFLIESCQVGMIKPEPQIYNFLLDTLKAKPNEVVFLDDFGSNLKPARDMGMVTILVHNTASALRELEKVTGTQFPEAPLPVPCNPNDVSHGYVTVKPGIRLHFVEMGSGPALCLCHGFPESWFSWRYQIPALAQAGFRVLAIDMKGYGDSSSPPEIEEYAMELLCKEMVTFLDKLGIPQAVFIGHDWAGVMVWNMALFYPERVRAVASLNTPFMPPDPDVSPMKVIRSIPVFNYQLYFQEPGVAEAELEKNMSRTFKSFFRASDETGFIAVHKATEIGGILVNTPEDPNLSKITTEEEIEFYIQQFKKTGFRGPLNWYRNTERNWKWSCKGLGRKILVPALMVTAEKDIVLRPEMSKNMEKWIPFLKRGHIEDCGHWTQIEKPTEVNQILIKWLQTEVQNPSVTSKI
Nature of the data set: Tested for 90 % inhibitory concentration against mouse soluble epoxide hydrolase (sEH). In short, it runs like this: as §1

The target of data set [3] is T3, Bifunctional epoxide hydrolase 2 (Homo sapiens, UniProt P34913).
T3 sequence (P34913 whole entry): T1 sequence (whole entry)
In words: Tested for 50 % inhibitory concentration against human soluble epoxide hydrolase (sEH). An outline of the steps:
(§2)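 Recombinant sEH was expressed in baculovirus and affinity-purified to at least 97% purity. Enzyme was preincubated with inhibitor for 5 min at 30 °C in 0.1 M sodium phosphate, pH 7.4, with 0.1 mg/mL BSA. Racemic 4-nitrophenyl-trans-2,3-epoxy-3-phenylpropyl carbonate was the substrate (40 µM). 4-Nitrophenolate was read at 405 nm for 1 min. Run in triplicate; IC50 from regression of at least five points.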

The target of data set [4] is T4, Bifunctional epoxide hydrolase 2 (Mus musculus, UniProt P34914).
T4 sequence (P34914 whole entry): T2 sequence (whole entry)
Nature of the data set: Tested for 50 % inhibitory concentration against mouse soluble epoxide hydrolase (sEH). An outline of the steps: as §2

The nature of data set [5]: Solubility in sodium phosphate buffer (0.1 M, pH 7.4) at 25 degrees C was determined.
Data set [6] in a line: Partition coefficient (logP). The format is physicochemical. As to conditions: octanol/water. An outline of the steps:
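Compound dissolved in buffer-saturated octanol, then mixed with octanol-saturated 0.1 M sodium phosphate buffer, pH 7.4. Shaken 24 h at 23 ± 1.5 °C and centrifuged 5 min at 200g. Each phase was quantified by LC-MS/MS, and log P was taken as log [octanol]/[water]. Triplicate analyses.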

The IC90 is the point of the concentration-response curve where the effect stands at 90%. Low readings indicate an effect from little substance, high ones a need for much substance. Take `CCOC(=O)CCCCOC(=O)CCCNC(=O)NC12CC3CC(CC(C3)C1)C2`: the IC90 came to 1500 nM in data set [1] and 100 nM in data set [2].
For orientation: IC50 means the concentration needed to halve the response being measured. For `O=C(NCCCCCO)NC1CCCCC1`, the IC50 was 253 µM in data set [3] and 90000 nM in data set [4].
Turning to `CC(C)=CCCC(C)CCOC(=O)CCCNC(=O)NC12CC3CC(CC(C3)C1)C2` (configuration not stated), the IC50 in data set [3] is 0.11 µM; in data set [4], 50 nM.
The term solubility denotes how much of the substance goes into solution per volume. Consider `CCCCCOC(=O)CCCNC(=O)NC12CC3CC(CC(C3)C1)C2`, for which the solubility in data set [5] (sodium phosphate buffer) was 1.69 µg/mL (≈ 4.82 µM).
The logP is the decadic logarithm of the partition coefficient of the neutral form, usually between octanol and water. A higher logP goes with a more lipophilic compound. `CCCCCCCCCCNC(=O)NC12CC3CC(CC(C3)C1)C2` showed a solubility in data set [5] (sodium phosphate buffer) of 0.62 µg/mL (≈ 1.85 µM). In addition, in data set [6], the log partition coefficient (logP) worked out at 5.25.
Consider `CCCCCCC(=O)NCCNC(=O)Nc1cccc(Cl)c1`, for which, in data set [3], the IC50 is more than 100 µM.
Consider `O=C(O)CNC(=O)NC1CCCCC1`, for which the results for the concentration for half-maximal inhibition (IC50) in data set [3] and in data set [4] were more than 500 µM and more than 500000 nM, respectively.
Regarding `CCOC(=O)CCOC(=O)CCCNC(=O)NC12CC3CC(CC(C3)C1)C2`, the concentration for an effect of 90% (IC90) turned out to be 9000 nM in data set [1] and 630 nM in data set [2].
`COC(=O)CCCNC(=O)NC12CC3CC(CC(C3)C1)C2` registered a solubility in data set [5] (sodium phosphate buffer) of 1.6 µg/mL (≈ 5.43 µM). The lipophilicity (logP) in data set [6] was found to be 0.18. Further, the values for the IC50 in data set [3] and in data set [4] were 1.6 µM and 100 nM, respectively.
`CCOC(=O)c1ccc(COC(=O)CCCNC(=O)NC23CC4CC(CC(C4)C2)C3)cc1`: the IC50 came out at 0.1 µM in data set [3] and 50 nM in data set [4].
Consider `CCCCCCC(O)CCCNC(=O)Nc1cccc(Cl)c1` (configuration not stated), for which the IC50 in data set [3] worked out at 3.1 µM; in data set [4], 140 nM.
As to `CCOC(=O)/C=C/c1ccc(OC(=O)CCCNC(=O)NC23CC4CC(CC(C4)C2)C3)cc1`, the half-inhibitory concentration (IC50) came out at 0.2 µM in data set [3] and 50 nM in data set [4].
Turning to `CCCCCCCCCCNC(=O)NC1CCCCC1`, in data set [5] (buffer), the solubility turned out to be 0.44 µg/mL (≈ 1.56 µM). Further, the log partition coefficient (logP) in data set [6] was 5.44.
Turning to `CCOC(=O)CCCOC(=O)CCCNC(=O)NC12CC3CC(CC(C3)C1)C2`, the IC90 was determined as 5000 nM in data set [1] and 160 nM in data set [2].
Consider `CCOC(=O)COC(=O)CCCNC(=O)NC12CC3CC(CC(C3)C1)C2`, for which the concentration for an effect of 90% (IC90) stood at 9000 nM in data set [1] and 110 nM in data set [2].
Consider `COCCCNC(=O)NC1CCCCC1`, for which the 50% inhibitory concentration (IC50) in data set [3] was found to be 6.2 µM; in data set [4], 330 nM.
For `CCCCCOC(=O)NCCNC(=O)Nc1cccc(Cl)c1`, the IC50 in data set [3] is more than 100 µM.
In the case of `CCOC(=O)CCCCCCCCCOC(=O)CCCNC(=O)NC12CC3CC(CC(C3)C1)C2`, the 90% effect concentration (IC90) in data set [1] came out at 680 nM; in data set [2], 260 nM.
`CCCCCOC(=O)CCCNC(=O)NC1CCCCC1` registered a solubility in data set [5] of 1.51 µg/mL (≈ 5.06 µM). Besides, the logP in data set [6] stood at 0.82.
Consider `CCOC(=O)CCCCCCCCCCOC(=O)CCCNC(=O)NC12CC3CC(CC(C3)C1)C2`, for which the values for the 90% effect concentration (IC90) in data set [1] and in data set [2] were 1200 nM and 350 nM, respectively.
For the molecule `CCOC(=O)Cc1ccc(OC(=O)CCCNC(=O)NC23CC4CC(CC(C4)C2)C3)cc1`, the IC50 in data set [3] was 0.14 µM; in data set [4], 50 nM.
On to `O=C(NCCCO)NC1CCCCC1`, for which the IC50 in data set [3] is more than 500 µM; in data set [4] it was more than 500000 nM.
As to `CCOC(=O)CCCCCCCCCCCOC(=O)CCCNC(=O)NC12CC3CC(CC(C3)C1)C2`, the values for the 90% effect concentration (IC90) in data set [1] and in data set [2] were 1800 nM and 630 nM, respectively.
Regarding `CCOC(=O)CCCCCCCOC(=O)CCCNC(=O)NC12CC3CC(CC(C3)C1)C2`, the figures for the concentration for an effect of 90% (IC90) in data set [1] and in data set [2] were 720 nM and 160 nM, respectively.
As for `O=C(O)CCCNC(=O)NC12CC3CC(CC(C3)C1)C2`, the solubility in data set [5] (sodium phosphate buffer) stood at 7.06 µg/mL (≈ 25.2 µM). In data set [6], this molecule registered a logP of 0.14. In addition, the IC50 was 37 µM in data set [3] and 22000 nM in data set [4].
In data set [3], `CCCCCNC(=O)NCCNC(=O)Nc1cccc(Cl)c1` gave a concentration for half-maximal inhibition (IC50) of more than 100 µM.
